Consider 2 molecules from ChEMBL document CHEMBL1138787, “Synthesis and evaluation of nitrofuranylamides as novel antituberculosis agents” (J Med Chem, 2004).

The test system of data set [1] is Mycobacterium tuberculosis. In words: Viable Mycobacterium tuberculosis in spleen of infected Mice after an 8-day drug treatment; Dose is 150 mg/kg. It is filed as functional. The method, boiled down: (§1)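 C57BL/6 interferon-γ gene-depleted (GKO) mice infected by low-dose aerosol. Eight daily treatments started 18 days postinfection. At day 28, lung and spleen homogenates serially diluted onto Middlebrook 7H11 agar and incubated 4 weeks at 37 °C. CFU log-transformed and reported ±SEM; one-way Dunnett multiple-comparison ANOVA, significance at 95% confidence.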

Data set [2] deals with UDP-galactopyranose mutase (Mycobacterium tuberculosis, UniProt P9WIQ1). In words: Inhibition of Mycobacterium tuberculosis UDP-galactose mutase expressed in Escherichia coli UDP-6 [3H]- Galf. Set-up: species or system H37Rv. The gist of the method:
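Reverse-direction radiometric Glf assay on crude soluble enzyme extract, preactivated 30 min at 37 °C in 25 mM MOPS with NADH and FAD. Each 25 µL well held MOPS pH 7.2, MgCl2, NADH, FAD, 2.3 µg protein, 20 pmol UDP-6-[3H]Galf and 1 µL DMSO. Inhibitors at 100-6.3 µM; reaction 5-20 min. Conversion read by HPLC or periodate filter-plate counting; IC50 calculated.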

In data set [3] the test system is Vero. Put plainly: Selectivity is the ratio of cytotoxicity compared to TBMIC. It is filed as functional. The gist of the method:
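Ratio of VERO cell toxicity IC50 to M. tuberculosis H37Ra MIC. VERO monolayers were exposed to 3-fold compound dilutions for 72 h, and viability was read by tetrazolium reduction at 490 nm, with untreated and SDS-lysed cells as 0% and 100%. MIC was by microbroth dilution in 7H9 (OD650 0.01 inoculum), 37 °C for 8 days, with visual 90% growth inhibition.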

Data set [4] can be described thus: The protein binding is expressed as percent bound as determined by VolSurf. It is filed as ADME. The conditions noted are these: read-out: Protein binding (converted).
Data set [5] relates to Mycobacterium tuberculosis. Put plainly: Viable Mycobacterium tuberculosis in lungs of infected Mice after an 8-day drug treatment; Dose is 150 mg/kg. It is filed as functional, Lung. The method, boiled down:
as §1

Data set [6] deals with Mycobacterium tuberculosis. In words: Activity against Mycobacterium tuberculosis H37Ra. It is filed as functional. The method, boiled down:
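Microbroth dilution in microtiter plates. H37Ra grown in Middlebrook 7H9 to OD650 0.4-0.6, then diluted to OD650 0.01. 100 µL of cells added to serial compound dilutions and incubated 37 °C for 8 days, growth read visually. MIC90 taken as wells with >90% growth inhibition; isoniazid positive control on every plate.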

Data set [7] concerns Mycobacterium tuberculosis. In words: Viable Mycobacterium tuberculosis in spleen of infected Mice after an 8-day drug treatment; Dose is 25 mg/kg. It is filed as functional. The method, boiled down: as §1
Data set [8] concerns Mycobacterium tuberculosis. Put plainly: Viable Mycobacterium tuberculosis in lungs of infected Mice after an 8-day drug treatment; Dose is 25 mg/kg. It is filed as functional, Lung. The method, boiled down:
as §1

Chain of UDP-galactopyranose mutase (P9WIQ1 whole entry): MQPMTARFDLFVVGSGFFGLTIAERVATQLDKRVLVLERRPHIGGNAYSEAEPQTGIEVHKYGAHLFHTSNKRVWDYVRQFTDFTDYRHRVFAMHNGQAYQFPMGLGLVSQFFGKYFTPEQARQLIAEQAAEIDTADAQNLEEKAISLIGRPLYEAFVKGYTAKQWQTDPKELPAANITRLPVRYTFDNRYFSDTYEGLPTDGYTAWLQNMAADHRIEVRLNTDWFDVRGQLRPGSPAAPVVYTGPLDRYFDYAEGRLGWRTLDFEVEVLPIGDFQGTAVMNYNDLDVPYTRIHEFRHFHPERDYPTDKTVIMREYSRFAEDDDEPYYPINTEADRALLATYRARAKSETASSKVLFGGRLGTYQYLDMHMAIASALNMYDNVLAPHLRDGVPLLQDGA

For `COc1cccc(NC(=O)c2ccc([N+](=O)[O-])o2)c1`, the Activity is 7.2 log CFU in data set [1] and 8 log CFU in data set [5]. The molecule further gave an IC50 in data set [2] of 160 µM. Moreover, the Selectivity index in data set [3] is 23.3. For the same molecule, the fraction unbound in data set [4] was 0.364. The TBMIC in data set [6] was found to be 0.8 µg/mL.

As for `NNC(=O)c1ccncc1` [ISONIAZID], the results for the Activity in data set [7] and in data set [8] were 3.2 log CFU and 5.5 log CFU, respectively.
